According to ChEMBL document CHEMBL2176867, “Design, synthesis, and biological evaluation of novel deguelin-based heat shock protein 90 (HSP90) inhibitors targeting proliferation and angiogenesis” (J Med Chem, 2012):
The source made the active and inactive calls. No cut-off for these calls is given here.

Key:
[1] = Cytotoxicity against human H1299 cells after 3 days by MTS assay; format: functional, cell-based; conditions: NCI-H1299, 72 h
Outline: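 H1299 NSCLC cells seeded at 5 × 10³ cells/well, treated next day with graded concentrations (0.1% DMSO as dilution control); proliferation read by MTS after 3 days; at least three replicate wells; IC50 taken as mean of triplicate experiments.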

[2] = molecular target: Heat shock protein HSP 90-beta (Homo sapiens) (UniProt P08238); experiment: Inhibition of HSP90 binding to HIF1alpha in human H1299 cells at 12.5 uM after 30 mins by immunoprecipitation and immunoblotting analysis; format: cell-based; conditions: 1.25 uM, in the assay text read “1.25 uM” for “12.5 uM”
Outline: (§1)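 Cell-free format: lysates of H1299 cells pretreated with 100 μM CoCl₂ for 5 h, incubated with compound at 1.25 μM, with or without 20 mM ATP, 30 min at 37 °C. HIF-1α immunoprecipitated (antibody overnight, 4 °C; protein G-agarose 2 h, 4 °C), resolved on 6% SDS-PAGE, blotted for HSP90.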

[3] = molecular target: Heat shock protein HSP 90-beta (Homo sapiens) (UniProt P08238); experiment: Inhibition of HSP90 binding to HIF1alpha in human H1299 cells at 12.5 uM after 30 mins by immunoprecipitation and immunoblotting analysis in presence of ATP; format: cell-based; conditions: 1.25 uM, in the assay text read “1.25 uM” for “12.5 uM”; outline: as §1
Danio rerio [4] = species on record: Danio rerio; experiment: Toxicity in transgenic zebrafish embryos assessed as effect on viability at 50 nM to 1.25 uM after 74 hrs; format: organism-based; conditions: in vivo, 0.05 µM
Outline: (§2)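 Zebrafish embryos exposed from 24 hpf to 50 nM–1.25 μM in Danieau's solution (pigmentation blocked with 1-phenyl-2-thiourea at 12 hpf); solution washed out at 48 hpf, then scored for viability and gross morphological abnormalities.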

Danio rerio [5] = species on record: Danio rerio; experiment: Antiangiogenic activity in transgenic zebrafish assessed as depletion of subintestinal veins after 72 hrs; format: functional, organism-based
Outline: (§3)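 Tg(fli:EGFP)^y1 embryos, treated with 1-phenyl-2-thiourea at 12 hpf to block pigmentation, placed in Danieau's solution ± test agents (50, 250, 1250 nM) at 24 hpf; solution washed out at 48 hpf; subintestinal vessels imaged in 72 hpf larvae against DMSO control.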

Danio rerio [6] = species on record: Danio rerio; experiment: Antiangiogenic activity in transgenic zebrafish embryos
[7] = molecular target: Heat shock protein HSP 90-beta (Homo sapiens) (UniProt P08238); experiment: Inhibition of HSP90 in human H1299 cells assessed as reduction of HIF1alpha level treated for 72 hrs followed by incubated for 12 hrs under hypoxia condition by Western blot analysis; format: cell-based
Outline: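 H1299 cells left untreated or exposed to test agents at each concentration for 72 h, then held under hypoxia (1% O₂) for 12 h; lysates immunoblotted with monoclonal anti-HIF-1α antibody.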

Danio rerio [8] = species on record: Danio rerio; experiment: Toxicity in transgenic zebrafish embryos assessed as effect on growth at 50 nM to 1.25 uM after 74 hrs; format: organism-based; conditions: in vivo, 0.05 µM; outline: as §2
Danio rerio [9] = species on record: Danio rerio; experiment: Toxicity in transgenic zebrafish embryos assessed as developmental deffect at 50 nM to 1.25 uM after 24 hrs; format: organism-based; conditions: in vivo, 0.05 µM; outline: as §2
Danio rerio [10] = species on record: Danio rerio; experiment: Toxicity in transgenic zebrafish embryos assessed as developmental deffect at 10 uM after 24 hrs; format: organism-based; conditions: in vivo
Danio rerio [11] = species on record: Danio rerio; experiment: Antiangiogenic activity in transgenic zebrafish at 0.05 to 1.25 uM up to 72 hrs; format: functional, organism-based; outline: as §3
Danio rerio [12] = species on record: Danio rerio; experiment: Antiangiogenic activity in transgenic zebrafish assessed as depletion of subintestinal veins at 50 nM to 1250 nM after 72 hrs; format: functional, organism-based; outline: as §3
Danio rerio [13] = species on record: Danio rerio; experiment: Toxicity in transgenic zebrafish embryos assessed as developmental deffect at 50 nM to 10 uM after 24 hrs; format: organism-based; conditions: in vivo, 0.05 µM
Outline: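 Tg(fli:EGFP)y1 zebrafish embryos were exposed dose-dependently from 50% epiboly (5.3 hpf) across 50 nM to 10 μM, then scored for developmental defects. Pigmentation was blocked with 1-phenyl-2-thiourea at 12 hpf, and compounds were given in Danieau's solution, with DMSO as the negative control.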

Danio rerio [14] = species on record: Danio rerio; experiment: Antiangiogenic activity in transgenic zebrafish at 50 nM up to 72 hrs; format: functional, organism-based; outline: as §3
Danio rerio [15] = species on record: Danio rerio; experiment: Toxicity in transgenic zebrafish embryos assessed as effect on viability after 24 hrs; format: organism-based; conditions: in vivo
Outline: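 Tg(fli:EGFP)y1 zebrafish embryos, with pigment suppressed by 1-phenyl-2-thiourea from 12 hpf, were placed at 24 hpf in Danieau's solution with or without compound (50 nM to 1.25 μM). The solution was washed out at 48 hpf, and embryos were examined for viability and gross morphological abnormalities, with DMSO as the control.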

Chain of Heat shock protein HSP 90-beta (Homo sapiens) (P08238 whole entry): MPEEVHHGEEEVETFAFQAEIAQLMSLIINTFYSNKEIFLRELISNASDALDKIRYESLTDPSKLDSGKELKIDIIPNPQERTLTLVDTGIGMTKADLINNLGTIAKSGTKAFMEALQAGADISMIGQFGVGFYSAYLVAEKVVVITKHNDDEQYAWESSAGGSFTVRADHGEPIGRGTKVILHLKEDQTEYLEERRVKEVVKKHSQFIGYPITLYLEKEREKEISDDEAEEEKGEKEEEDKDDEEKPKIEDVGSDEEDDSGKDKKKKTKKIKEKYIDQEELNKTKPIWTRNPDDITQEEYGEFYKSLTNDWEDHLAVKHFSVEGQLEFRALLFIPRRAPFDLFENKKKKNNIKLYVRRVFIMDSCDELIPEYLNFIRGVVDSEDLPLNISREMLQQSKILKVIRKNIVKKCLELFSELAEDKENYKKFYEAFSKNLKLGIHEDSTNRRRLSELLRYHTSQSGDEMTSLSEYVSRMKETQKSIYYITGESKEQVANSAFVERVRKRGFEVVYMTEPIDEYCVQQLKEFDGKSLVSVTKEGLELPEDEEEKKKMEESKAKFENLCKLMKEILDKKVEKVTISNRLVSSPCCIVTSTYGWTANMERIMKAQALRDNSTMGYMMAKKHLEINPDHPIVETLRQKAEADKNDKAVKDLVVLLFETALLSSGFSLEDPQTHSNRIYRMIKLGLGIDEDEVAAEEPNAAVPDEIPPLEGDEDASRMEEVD

Question: Which IC50 [1] does the source give for `COc1cc2c(cc1OC)C(C(=O)c1ccc3c(c1)C=CC(C)(C)O3)CCO2` (racemic) here?
Answer: 3.8 µM

Question: Which inhibition [2] does the source give for `COc1ccc(CC(=O)c2ccc3c(c2OC)C=CC(C)(C)O3)cc1OC` here?
Answer: Active

Question: What about the IC50 [1] of the same molecule?
Answer: 0.14 µM

Question: And the inhibition [3]?
Answer: inactive

Question: What about the Activity (Danio rerio [4]) of the same molecule?
Answer: Non-toxic

Question: What about the Activity (Danio rerio [5]) of the same molecule?
Answer: Dose-dependent effect

Question: What about the Activity (Danio rerio [6]) of the same molecule?
Answer: Dose-dependent effect

Question: What about the inhibition [7] of the same molecule?
Answer: Active

Question: And the Activity (Danio rerio [8])?
Answer: Non-toxic

Question: What about the Activity (Danio rerio [9]) of the same molecule?
Answer: Non-toxic

Question: And the Activity (Danio rerio [10])?
Answer: Toxic

Question: With `COc1cc2c(cc1OC)[C@@H]1C(=O)c3ccc(OC(C)=O)c(CC=C(C)C)c3O[C@@H]1CO2` as the molecule, how does the IC50 [1] read?
Answer: > 500 µM

Question: With `COc1ccc(C2COc3c(ccc4c3C=CC(C)(C)O4)C2=O)cc1OC` (racemic) as the molecule, how does the IC50 [1] read?
Answer: 4.5 µM

Question: For `CO/N=C1\c2ccc3c(c2O[C@@H]2COc4cc(OC)c(OC)cc4[C@H]12)C=CC(C)(C)O3`, which IC50 [1] is on record?
Answer: 4.3 µM

Question: For `CCO[C@@H]1c2ccc3c(c2O[C@@H]2COc4cc(OC)c(OC)cc4[C@H]12)C=CC(C)(C)O3`, which IC50 [1] is on record?
Answer: 9.8 µM

Question: Which IC50 [1] does the source give for `COc1cc2c(cc1OC)[C@@H]1[C@H](OCc3ccccc3)c3ccc4c(c3O[C@@H]1CO2)C=CC(C)(C)O4` here?
Answer: > 500 µM

Question: Which IC50 [1] does the source give for `COc1cc2c(cc1OC)[C@@H]1C(=O)c3ccc(O)c(CC=C(C)C)c3O[C@@H]1CO2` [ROTENONIC ACID] here?
Answer: 9.8 µM

Question: With `COc1cc2c(cc1OC)[C@@H]1[C@H](OC(N)=O)c3ccc4c(c3O[C@@H]1CO2)C=CC(C)(C)O4` as the molecule, how does the IC50 [1] read?
Answer: 0.11 µM

Question: And the inhibition [7]?
Answer: Active

Question: And the Activity (Danio rerio [11])?
Answer: inactive

Question: For `COc1cc2c(cc1OC)[C@@H]1[C@H](OC(C)=O)c3ccc4c(c3O[C@@H]1CO2)C=CC(C)(C)O4`, which IC50 [1] is on record?
Answer: 0.68 µM

Question: For `COc1cc2c(cc1OC)[C@@H]1C(=O)c3ccc4c(c3O[C@@H]1CO2)CCC(C)(C)O4`, which IC50 [1] is on record?
Answer: 0.14 µM

Question: With `COc1cc2c(cc1OC)[C@@H]1C(=O)c3ccc4c(c3O[C@@H]1CO2)C(O)C(O)C(C)(C)O4` (some centres undefined) as the molecule, how does the IC50 [1] read?
Answer: > 500 µM

Question: Which IC50 [1] does the source give for `COc1ccc(CC(=O)c2ccc3c(c2)C=CC(C)(C)O3)cc1OC` here?
Answer: 1 µM

Question: Which IC50 [1] does the source give for `COc1cc2c(cc1OC)C1=Cc3ccc4c(c3O[C@@H]1CO2)C=CC(C)(C)O4` here?
Answer: > 500 µM

Question: Which IC50 [1] does the source give for `COc1cc2c(cc1O)OC[C@H]1Oc3c(ccc4c3C=CC(C)(C)O4)C(=O)[C@@H]21` here?
Answer: 0.87 µM

Question: Which IC50 [1] does the source give for `COc1cc2c(cc1OC)-c1c(oc3c4c(ccc3c1=O)OC(C)(C)C=C4)CO2` [DEHYDRODEGUELIN] here?
Answer: > 500 µM

Question: With `CC1(C)C=Cc2c(ccc3c2O[C@@H]2COc4cc(O)c(O)cc4[C@@H]2C3=O)O1` as the molecule, how does the IC50 [1] read?
Answer: 10.1 µM

Question: For `COc1cc2c(cc1OC)[C@@H]1Cc3ccc4c(c3O[C@@H]1CO2)C=CC(C)(C)O4`, which IC50 [1] is on record?
Answer: 4.2 µM

Question: For `C=CCOc1ccc2c(c1CC=C(C)C)O[C@@H]1COc3cc(OC)c(OC)cc3[C@@H]1C2=O`, which IC50 [1] is on record?
Answer: > 500 µM

Question: For `COc1ccc(C2(C(=O)c3ccc4c(c3OC)C=CC(C)(C)O4)CC2)cc1OC`, which IC50 [1] is on record?
Answer: 102 µM

Question: With `COc1cc2c(cc1OC)[C@@H]1C(=O)c3ccc(OC)c(CC=C(C)C)c3O[C@@H]1CO2` [ROTENONIC ACID, METHYL ETHER] as the molecule, how does the IC50 [1] read?
Answer: 5.2 µM

Question: For `COc1cc2c(cc1OC)[C@@H]1C(=O)c3ccc(OCc4ccccc4)c(CC=C(C)C)c3O[C@@H]1CO2`, which IC50 [1] is on record?
Answer: > 500 µM

Question: Which IC50 [1] does the source give for `COc1cc2c(cc1OC)[C@@H]1[C@H](OC)c3ccc4c(c3O[C@@H]1CO2)C=CC(C)(C)O4` here?
Answer: 4.1 µM

Question: With `COc1cc2c(cc1O)[C@@H]1C(=O)c3ccc4c(c3O[C@@H]1CO2)C=CC(C)(C)O4` as the molecule, how does the IC50 [1] read?
Answer: 0.97 µM

Question: With `COc1cc2c(cc1OC)[C@@H]1/C(=N/OCc3ccccc3)c3ccc4c(c3O[C@@H]1CO2)C=CC(C)(C)O4` as the molecule, how does the IC50 [1] read?
Answer: > 500 µM

Question: With `COc1ccc([C@@H](C)C(=O)c2ccc3c(c2OC)C=CC(C)(C)O3)cc1OC` as the molecule, how does the IC50 [1] read?
Answer: 1.3 µM

Question: What about the Activity (Danio rerio [4]) of the same molecule?
Answer: Non-toxic

Question: What about the Activity (Danio rerio [6]) of the same molecule?
Answer: Dose-dependent effect

Question: What about the inhibition [7] of the same molecule?
Answer: Active

Question: What about the Activity (Danio rerio [8]) of the same molecule?
Answer: Non-toxic

Question: And the Activity (Danio rerio [9])?
Answer: Non-toxic

Question: What about the Activity (Danio rerio [10]) of the same molecule?
Answer: Toxic

Question: With `COc1cc2c(cc1OC)[C@@H]1/C(=N/O)c3ccc4c(c3O[C@@H]1CO2)C=CC(C)(C)O4` as the molecule, how does the IC50 [1] read?
Answer: 0.3 µM

Question: For `COc1cc2c(cc1OC)[C@@H]1[C@H](O)c3ccc4c(c3O[C@@H]1CO2)C=CC(C)(C)O4`, which IC50 [1] is on record?
Answer: 0.01 µM

Question: What about the inhibition [7] of the same molecule?
Answer: Active

Question: And the Activity (Danio rerio [11])?
Answer: inactive

Question: Which IC50 [1] does the source give for `COc1ccc(C(C)C(=O)c2ccc3c(c2OC)C=CC(C)(C)O3)cc1OC` (racemic) here?
Answer: 0.73 µM

Question: Which results are given for `COc1ccc([C@H](C)C(=O)c2ccc3c(c2OC)C=CC(C)(C)O3)cc1OC`?
Answer: inhibition [2]: Active; IC50 [1]: 0.49 µM; inhibition [3]: inactive; Activity (Danio rerio [4]): Non-toxic; Activity (Danio rerio [6]): Dose-dependent effect; inhibition [7]: Active; Activity (Danio rerio [8]): Non-toxic; Activity (Danio rerio [9]): Non-toxic; Activity (Danio rerio [10]): Toxic; Activity (Danio rerio [12]): Active

Question: Which IC50 [1] does the source give for `CCCO[C@@H]1c2ccc3c(c2O[C@@H]2COc4cc(OC)c(OC)cc4[C@H]12)C=CC(C)(C)O3` here?
Answer: 10.5 µM

Question: For `COc1cc2c(cc1OC)[C@@H]1C(=O)c3ccc4c(c3O[C@@H]1CO2)C=CC(C)(C)O4` [DEGUELIN], which IC50 [1] is on record?
Answer: 0.11 µM

Question: What about the Activity (Danio rerio [13]) of the same molecule?
Answer: Toxic

Question: What about the Activity (Danio rerio [14]) of the same molecule?
Answer: inactive

Question: What about the Activity (Danio rerio [15]) of the same molecule?
Answer: Dose-dependent effect

Question: For `COc1ccc(C(C)(C)C(=O)c2ccc3c(c2OC)C=CC(C)(C)O3)cc1OC`, which IC50 [1] is on record?
Answer: 3.2 µM
